Experimental data as given in ChEMBL document CHEMBL4368886, “Design, synthesis, and biological activity of novel ammonium salts containing sterically hindered phenolic fragment and phosphoryl group” (Medchemcomm, 2018).
≈ marks a conversion by molar mass, not a printed value. Calls of active or inactive are those of the source. The rule behind the calls is not given here.

Key:
Staphylococcus aureus [1] = experiment: Antimicrobial activity against Staphylococcus aureus 209p measured every 24 hrs for 5 days by two-fold serial dilution method; assay type: functional
Bacillus cereus [2] = experiment: Antimicrobial activity against Bacillus cereus ATCC 8035 measured every 24 hrs for 5 days by two-fold serial dilution method; assay type: functional
Escherichia coli [3] = experiment: Antimicrobial activity against Escherichia coli CDC F-50 measured every 24 hrs for 5 days by two-fold serial dilution method; assay type: functional
Pseudomonas aeruginosa [4] = experiment: Antimicrobial activity against Pseudomonas aeruginosa ATCC 9027 measured every 24 hrs for 5 days by two-fold serial dilution method; assay type: functional
Aspergillus niger [5] = experiment: Antimicrobial activity against Aspergillus niger BKMF-1119 measured after 14 days by two-fold serial dilution method; assay type: functional, organism-based
[6] = tested on: Trichophyton mentagrophytes; experiment: Antimicrobial activity against Trichophyton mentagrophytes var. gypseum 1773 measured after 14 days by two-fold serial dilution method; assay type: functional
Candida albicans [7] = experiment: Antimicrobial activity against Candida albicans 855-653 measured after 14 days by two-fold serial dilution method; assay type: functional
Staphylococcus aureus [8] = experiment: Bactericidal activity against Staphylococcus aureus 209p measured after 4 hrs; assay type: functional
In short: (§1)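 Microbicidal (bactericidal/fungicidal) concentration, killing of microbial cells, determined per literature procedures; tests in duplicate, repeated twice.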

Bacillus cereus [9] = experiment: Bactericidal activity against Bacillus cereus ATCC 8035 measured after 4 hrs; assay type: functional; in short: as §1
Escherichia coli [10] = experiment: Bactericidal activity against Escherichia coli CDC F-50 measured after 4 hrs; assay type: functional; in short: as §1
Pseudomonas aeruginosa [11] = experiment: Bactericidal activity against Pseudomonas aeruginosa ATCC 9027 measured after 4 hrs; assay type: functional; in short: as §1
Aspergillus niger [12] = experiment: Bactericidal activity against Aspergillus niger BKMF-1119 measured after 4 hrs; assay type: functional, organism-based; in short: as §1
[13] = tested on: Trichophyton mentagrophytes var. granulosum; experiment: (§2) Bactericidal activity against Trichophyton mentagrophytes var. granulosum 1773 measured after 4 hrs; assay type: functional; in short: as §1
Candida albicans [14] = experiment: Bactericidal activity against Candida albicans 855-653 measured after 4 hrs; assay type: functional; in short: as §1
[15] = Antioxidant activity assessed as ABAP free radical scavenging activity by measuring decrease in chemiluminescence intensity at 0.5 mM; assay type: functional; set-up: scale not given: the % may be the effect or the level left
In short: (§3)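 Chemiluminescent radical system of ABAP (2,2′-azobis(2-methylpropionamidine) dihydrochloride) plus luminol in buffer, total 1.000 mL; baseline recorded, then test substance added at 0.25, 0.50 or 1.00 mM; chemiluminescence intensity followed over time and expressed as percent of initial value. Ionol used as reference antioxidant.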

[16] = Antioxidant activity assessed as ABAP free radical scavenging activity by measuring decrease in chemiluminescence intensity at 0.25 mM; assay type: functional; set-up: scale not given: the % may be the effect or the level left; in short: as §3
[17] = Antioxidant activity assessed as ABAP free radical scavenging activity by measuring decrease in chemiluminescence intensity at 1 mM measured after 600 secs; assay type: functional; set-up: scale not given: the % may be the effect or the level left; in short: as §3
WI-38 [18] = experiment: Cytotoxicity against human WI38 cells assessed as reduction in cell viability at 0.7 to 11.3 uM by Cytell imaging analysis; assay type: cell-based; conditions: wi-38, 11.3 µM
In short: (§4)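 WI-38 human embryonic lung and Chang liver cells exposed to compounds at three concentrations each (0.70–47.0 μM range, spanning antimicrobial concentrations); cytotoxicity read as number of viable cells counted.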

[19] = Cytotoxicity against human Chang cells assessed as reduction in cell viability at 0.7 to 11.3 uM by Cytell imaging analysis; assay type: cell-based; in short: as §4
WI-38 [20] = experiment: Cytotoxicity against human WI38 cells assessed as reduction in cell viability at 47 uM by Cytell imaging analysis; assay type: cell-based; conditions: wi-38, 47 µM; in short: as §4
[21] = Cytotoxicity against human Chang cells assessed as reduction in cell viability at 47 uM by Cytell imaging analysis; assay type: cell-based; in short: as §4
[22] = Antioxidant activity assessed as ABAP free radical scavenging activity by measuring decrease in chemiluminescence intensity at 1 mM; assay type: functional; set-up: scale not given: the % may be the effect or the level left; in short: as §3
[23] = as §2; assay type: functional; conditions: Trichophyton mentagrophytes, 1773, 4 h; in short: as §1
[24] = Antioxidant activity assessed as ABAP free radical scavenging activity by measuring decrease in chemiluminescence intensity at 0.25 mM measured after 400 secs; assay type: functional; in short: as §3
[25] = Antioxidant activity assessed as ABAP free radical scavenging activity by measuring decrease in chemiluminescence intensity at 0.5 mM measured after 500 secs; assay type: functional; in short: as §3

Row | Compound | MIC (Staphylococcus aureus [1]) [µM] | MIC (Bacillus cereus [2]) [µM] | MIC (Escherichia coli [3]) | MIC (Pseudomonas aeruginosa [4]) | MIC (Aspergillus niger [5]) | MIC [6] | MIC (Staphylococcus aureus [8]) | MIC (Bacillus cereus [9]; ATCC 8035, 4 h) [µM] | MIC (Escherichia coli [10]) | MIC (Pseudomonas aeruginosa [11]) | MIC (Aspergillus niger [12]) | MIC [13] | MIC (Candida albicans [14]; 855-653, 4 h) [µM] | Activity [15] [%] | Activity [16] [%] | MIC (Candida albicans [7]; 855-653, 336 h) [µM] | Activity (WI-38 [18]) | Activity [19] | MIC (Escherichia coli [10]; CDC F-50, 4 h) [µM] | other results
1 | CCOP(=O)(OCC)C(NCCC[N+](C)(C)CC)c1cc(C(C)(C)C)c(O)c(C(C)(C)C)c1 (centres undefined) | 442 | 221 | inactive | inactive | inactive | inactive | 442 µM | 221 | inactive | inactive | inactive | inactive | > 500 | 26 | 44 | – | – | – | – | MIC (Candida albicans [7]): inactive; Activity [17]: 26%
2 | CCCCCCCCCC[N+](C)(C)CCNC(c1cc(C(C)(C)C)c(O)c(C(C)(C)C)c1)P(=O)(OC(C)C)OC(C)C.[Br-] (centres undefined) | 2.7 | 5.6 | inactive | inactive | inactive | inactive | 5.6 µM | 90 | inactive | inactive | inactive | inactive | 11.3 | – | – | 11.3 | Non-Toxic | Non-Toxic | – | –
3 | CCCCCCCCCC[N+](C)(C)CCNC(c1cc(C(C)(C)C)c(O)c(C(C)(C)C)c1)P(=O)(OCC)OCC.[Br-] (centres undefined) | 2.9 | 2.9 | 94.1 µM | 94.1 µM | inactive | inactive | 2.9 µM | 2.9 | – | inactive | inactive | inactive | 47 | 26 | 44 | 47 | Non-Toxic | Non-Toxic | 188 | Activity (WI-38 [20]): Toxic; Activity [21]: Toxic; Activity [22]: 20%
4 | CC(=O)N1CCN(c2ccc(OCC3COC(Cn4ccnc4)(c4ccc(Cl)cc4Cl)O3)cc2)CC1 (centres undefined) [KETOCONAZOLE] | – | – | – | – | – | – | – | – | – | – | – | – | 15.2 (≈ 8.08 µg/mL) | – | – | 7.6 (≈ 4.04 µg/mL) | – | – | – | MIC ([6]; var. gypseum 1773, 336 h): 7.6 µM (≈ 4.04 µg/mL); MIC [23]: 15.2 µM (≈ 8.08 µg/mL)
5 | CCCCCCCCCC[N+](C)(C)CCCNC(=O)CCc1cc(C(C)(C)C)c(O)c(C(C)(C)C)c1 | 1.5 | 6.7 | 26.8 µM | 26.8 µM | inactive | inactive | 3.3 µM | 107 | – | – | inactive | inactive | 0.9 | – | – | 0.9 | – | – | 53.6 | MIC (Pseudomonas aeruginosa [11]; ATCC 9027, 4 h): 26.8 µM
6 | CC[N+](C)(C)CCNC(c1cc(C(C)(C)C)c(O)c(C(C)(C)C)c1)P(=O)(OC(C)C)OC(C)C (centres undefined) | 108 | 216 | inactive | inactive | inactive | inactive | 108 µM | 216 | inactive | inactive | inactive | inactive | – | – | – | 432 | – | – | – | MIC (Candida albicans [14]): inactive
7 | CCCCCCCCCC[N+](C)(C)CCCNC(c1cc(C(C)(C)C)c(O)c(C(C)(C)C)c1)P(=O)(OC(C)C)OC(C)C.[Br-] (centres undefined) | 0.7 | 2.7 | 44.3 µM | 22 µM | inactive | inactive | 1.3 µM | 177 | – | – | inactive | inactive | 11 | 26 | 44 | 11 | Non-Toxic | Non-Toxic | 177 | MIC (Pseudomonas aeruginosa [11]; ATCC 9027, 4 h): 44.3 µM; Activity [24]: Active; Activity [25]: Active; Activity [17]: 26%
8 | CCCCCCCCCCCCCCCC[N+](C)(C)CCCNC(=O)CCc1cc(C(C)(C)C)c(O)c(C(C)(C)C)c1 | 47 | 375 | inactive | inactive | inactive | inactive | inactive | 375 | inactive | inactive | inactive | inactive | 375 | – | – | 187 | – | – | – | –
9 | CCCCCCCCCCCCCCCC[N+](C)(C)CCNC(=O)CCc1cc(C(C)(C)C)c(O)c(C(C)(C)C)c1 | 95.7 | 383 | inactive | inactive | inactive | inactive | inactive | – | inactive | inactive | inactive | inactive | 383 | – | – | 383 | – | – | – | MIC (Bacillus cereus [9]): inactive
10 | CCCCCCCCCCCC[N+](C)(C)CCNC(c1cc(C(C)(C)C)c(O)c(C(C)(C)C)c1)P(=O)(OCC)OCC (centres undefined) | 45.2 | 361 | inactive | inactive | inactive | inactive | 45.2 µM | 361 | inactive | inactive | inactive | inactive | 45.2 | – | – | 45.2 | – | – | – | –
